Compound activity (PubChem BioAssay)
A selection: hits, their analogues and other compounds. The true share with any hit is near 5.9%.
KDM4C inh: KDM4C (human) demethylase inhibition | Q9H3R0 | GST-KDM4C 2-372, H3K9me3 peptide, LANCE TR-FRET | inhibition, % at 12.5 µM | 96,000 tested, 0.15% active;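 active = mean replicate inhibition above about 25%, with at least 55% of replicates also reaching it, limit read from the data, passing the limit was not always enough; inconclusive = only one of those two conditions met; inactive = neither condition met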
Target sequence (Q9H3R0 2-372 limits assumed): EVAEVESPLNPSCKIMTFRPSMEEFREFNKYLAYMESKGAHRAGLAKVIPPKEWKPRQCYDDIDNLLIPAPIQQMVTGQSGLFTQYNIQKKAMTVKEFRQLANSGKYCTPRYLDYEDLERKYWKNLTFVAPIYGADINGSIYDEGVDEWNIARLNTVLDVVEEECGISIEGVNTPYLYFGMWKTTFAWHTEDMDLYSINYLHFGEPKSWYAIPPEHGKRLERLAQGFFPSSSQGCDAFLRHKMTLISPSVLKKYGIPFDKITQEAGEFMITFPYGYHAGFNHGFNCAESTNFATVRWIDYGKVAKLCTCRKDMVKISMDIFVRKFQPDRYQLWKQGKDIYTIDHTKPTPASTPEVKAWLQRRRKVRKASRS
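Assay system: GST-GASC-1 enzyme fragment 2-372 | Amount: 10 nM enzyme | Medium: HEPES buffer, pH 7.5, plus ascorbate | Reagent: H3K9me3 peptide substrate, Fe(II), 2-oxoglutarate | Doses: Single-point compound screen | Incubation: 30 min demethylation and 1 h detection at room temperature | Measured by: LANCE TR-FRET, excitation 340 nm, emissions 618 and 671 nm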
IDH1 mut inh: blocks human IDH1 R132H reductase activity; O75874; diaphorase/resazurin fluorescence, 60 min; inhibition, % at 10 µM; 70,000 tested, 0.18% active; AID 624101; in the data active = inhibition above about 34%; inconclusive = no clear call, values can overlap the other calls; inactive = below about 11%;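 note: 0% = DMSO and 100% = no enzyme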
Pf Dd2 inh: inhibitors of Plasmodium falciparum Dd2 growth; P. falciparum Dd2 growth, SYBR Green, 72 h; stronger effect = lower value; activity change, % at 10 µM; 94,000 tested, 2.3% active; AID 1159554; in the data active = activity change below about -80%; inconclusive = no clear call, values can overlap the other calls
T cruzi growth-1: inhibitors of T. cruzi proliferation | T. cruzi beta-gal in NIH3T3, GalScreen luminescence, 90 h | inhibition, % at 8.34 µM | 77,000 tested, 5.9% active | AID 624255;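 active = mean inhibition above about 93%, with at least 55% of replicates each passing it, limit read from the data, passing the limit was not always enough; inconclusive = only one of those two conditions holds; inactive = neither condition holds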
T cruzi growth-2: inhibitors of T. cruzi proliferation; shares compounds with T cruzi growth-1; T. cruzi beta-gal in NIH3T3, GalScreen luminescence, 90 h; inhibition, % at 8.35 µM; 5,600 tested, 72% active;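 active = mean replicate inhibition above about 95% and at least 55% of replicates individually reaching it, limit read from the data; inconclusive = only one of the two criteria is met; inactive = neither criterion is met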
T cruzi growth-3: Trypanosoma cruzi proliferation inhibition; shares compounds with T cruzi growth-1; T. cruzi beta-gal in NIH3T3, GalScreen luminescence, 90 h; inhibition, % at 2.09 µM; 5,600 tested, 21% active;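 active = mean inhibition above about 95%, with at least 55% of replicates also reaching it, limit read from the data; inconclusive = meets just one of the two conditions; inactive = meets neither condition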;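 note: plate controls were neutral control median for no effect and positive control median for full effect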
NIH3T3 tox: kills mouse NIH/3T3 fibroblasts; shares compounds with T cruzi growth-1; NIH/3T3 viability, CellTiter-Glo ATP luminescence, 90 h; cytotoxicity (signal decrease), % at 8.35 µM; 5,600 tested, 14% active; AID 651742;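 active = mean signal decrease across replicates above about 35% based on untreated-well scatter, with enough replicates individually passing, limit read from the data; inconclusive = no rule stated though some were filed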;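 note: 0% = median of neutral control wells and 100% = median of positive control wells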
NIH3T3 tox 2: NIH/3T3 (mouse) viability loss | shares compounds with T cruzi growth-1 | NIH/3T3 viability, CellTiter-Glo ATP luminescence, 90 h | inhibition, % at 24.9 µM | 5,600 tested, 56% active;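 active = mean loss of cell viability signal at or above a set limit, and enough replicates individually reaching it; inconclusive = meets only the mean limit or only the replicate share; inactive = meets neither condition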;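 note: 0% = median of neutral control wells and 100% = median of positive control wells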
Starred values were filed as active, the others as inactive; u = inconclusive; x = not tested or not shown.

SMILES	KDM4C inh	IDH1 mut inh	Pf Dd2 inh	T cruzi growth-1	T cruzi growth-2	T cruzi growth-3	NIH3T3 tox	NIH3T3 tox 2
C[C@@H]1CN([C@@H](C)CO)C(=O)c2cc(/C=C/c3ccccc3)cnc2O[C@@H]1CN(C)Cc1ccncc1	-2	0	-26	68	x	x	x	x
COc1ccc(C#Cc2ccc3c(c2)O[C@H](CN(C)C(=O)NC2CCCCC2)[C@@H](C)CN([C@H](C)CO)S3(=O)=O)cc1	-6	0	-50	u	106*	63	-18	33*
COc1ccc(C)cc1NC(=O)CN(c1cc(C)cc(C)c1)S(C)(=O)=O	x	0	x	x	x	x	x	x
CCCC#Cc1ccc([C@@H]2[C@H]3CN(S(C)(=O)=O)CCCCN3[C@H]2CO)cc1	0	x	-30	24	x	x	x	x
O=S(=O)(Cc1ccccc1)N1CCCCN2[C@H](C1)[C@@H](c1ccc(C#Cc3ccccc3)cc1)[C@@H]2CO	-1	x	-42	101*	105*	112*	27	68*
COc1ccccc1-c1ccc([C@H]2[C@H](C#N)N(C(=O)C3CCC3)[C@H]2CO)cc1	0	x	-28	15	x	x	x	x
COc1ccc(OC)c(NC(=O)COc2ccc3c(=O)c(Oc4ccccc4Br)coc3c2)c1	x	0	x	x	x	x	x	x
O=C(Nc1ccccc1)N1CCCCN2[C@H](C1)[C@H](c1ccc(-c3ccccc3)cc1)[C@@H]2CO	0	x	-69	128*	103*	43	12	9
C[C@@H]1CCCCO[C@@H](CN(C)C)[C@@H](C)CN([C@H](C)CO)C(=O)c2cc(NC(=O)CCC(F)(F)F)ccc2O1	-1	0	12	18	x	x	x	x
C/C=C/c1cnc2c(c1)C(=O)N([C@H](C)CO)C[C@H](C)[C@@H](CN(C)Cc1ccc3c(c1)OCO3)O2	1	0	-43	x	x	x	x	x
N#Cc1cccc(-c2ccc([C@H]3[C@@H](CO)N4CCCCN(C(=O)Nc5ccc(F)cc5)C[C@@H]34)cc2)c1	0	x	3	123*	109*	79	2	8
C[C@H](CO)N1C[C@H](C)[C@H](CN(C)S(=O)(=O)c2ccc(Cl)cc2)Oc2ccc(NC(=O)CCCCCC(=O)Nc3ccccc3N)cc2C1=O	-6	0	-74	x	x	x	x	x
COc1cccc(S(=O)(=O)N2CCC3(CC2)CN(C(=O)Nc2ccc(F)cc2)[C@H](CO)c2[nH]c4cc(OC)ccc4c23)c1	-2	x	-63	x	x	x	x	x
CN(C(Cc1ccc(OS(=O)(=O)c2cccc3cnccc23)cc1)C(=O)N1CCN(c2ccccc2)CC1)S(=O)(=O)c1cccc2cnccc12 (configuration not stated)	x	-2	x	x	x	x	x	x
COCC(=O)Nc1ccc2c(c1)C(=O)N(C)C[C@H](OC)[C@H](C)CN(Cc1cc(F)ccc1F)[C@H](C)CO2	2	0	-79	105*	1	11	2	u
COc1ccc(NC(=O)N(C)C[C@H]2Oc3ncc(C#CCC(C)C)cc3C(=O)N([C@H](C)CO)C[C@H]2C)cc1	-4	-3	-16	35	x	x	x	x
C[C@@H]1CN([C@@H](C)CO)S(=O)(=O)c2ccc(C#CC3CC3)cc2O[C@H]1CN(C)C(=O)C1CCCCC1	-2	x	-43	u	105*	81	38*	29*
O=C(c1ccccn1)N1C[C@@H]2[C@H](c3ccccc31)[C@H](CO)N2CC1CCCC1	3	x	3	25	x	x	x	x
N#C[C@@H]1[C@@H](c2ccc(-c3ccc(F)cc3)cc2)[C@@H](CO)N1S(=O)(=O)Cc1ccccc1	-2	x	-31	99*	97*	94	13	102*
CC(C)C#Cc1ccc([C@H]2[C@@H](CO)N(C(=O)C3CCOCC3)[C@H]2C#N)cc1	1	0	-21	98*	106*	93	-8	-5
C[C@@H]1CN([C@@H](C)CO)C(=O)c2cccc(NS(=O)(=O)c3ccc(Cl)cc3)c2O[C@@H]1CN(C)Cc1ccc(Oc2ccccc2)cc1	-2	2	-67	96	x	x	x	x
CO[C@H]1CN(C)C(=O)c2ccc(NS(C)(=O)=O)cc2OC[C@@H](C)N(C)C[C@H]1C	0	0	21	-28	x	x	x	x
COc1cccc(-c2ccc3c(c2)[C@@H]2[C@@H](CCN2C(=O)C2CCC2)[C@@H](CO)N3)c1	-1	x	-33	19	x	x	x	x
CO[C@H]1CN(C)C(=O)c2cc(NC(C)=O)ccc2OC[C@@H](C)N(C(=O)c2ccccc2F)C[C@H]1C	0	0	-12	-21	x	x	x	x
O=C(C[C@H]1CC[C@@H]2[C@H](COC[C@H](O)CN2Cc2cccc(C(F)(F)F)c2)O1)NCc1ccncc1	-1	x	12	-1	x	x	x	x
C[C@H](CO)N1C[C@H](C)[C@@H](CN(C)Cc2cccnc2)Oc2cc(C#CC3CCCC3)ccc2S1(=O)=O	1	x	-66	96*	102*	109*	-9	105*
CC(C)C#Cc1ccc2c(c1)O[C@@H](CN(C)CC1CCCC1)[C@H](C)CN([C@@H](C)CO)S2(=O)=O	-1	0	-56	92*	105*	53	41*	103*
CO[C@H]1CN(C)C(=O)c2cc(NS(=O)(=O)CC(F)(F)F)ccc2OC[C@@H](C)N(C(=O)NC(C)C)C[C@@H]1C	2	0	22	94	x	x	x	x
